Consider 21 compounds from ChEMBL document CHEMBL1795240, “Synthesis and anti-Trypanosoma cruzi activity of β-lapachone analogues” (Eur J Med Chem, 2011).

The subject of assay [1] is Trypanosoma cruzi. Description: Antitrypanosomal activity against bloodstream trypomastigote form of Trypanosoma cruzi Y isolated from albino mouse blood after 24 hrs. The assay is classed as functional, organism-based. An outline of the steps: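 Y-strain bloodstream trypomastigotes taken from infected albino mice at peak parasitaemia, isolated by differential centrifugation, and resuspended at 10^7 cells/mL in DMEM with 10% mouse blood. Compounds were added from DMSO stocks, with final DMSO never above 0.1%.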

The subject of assay [2] is Trypanosoma cruzi. Briefly: Ratio of Benzidazole IC50 to compound IC50 for bloodstream trypomastigote form of Trypanosoma cruzi Y. Format: functional.

For orientation: IC50 means the concentration that gives 50% inhibition. Read a high IC50 as lower potency.

In the assay on Trypanosoma cruzi [1], `CC1(c2ccccc2)CCC2=C(O1)c1ccccc1C(=O)C2=O` (centres undefined) gave an IC50 of 123 µM.
Turning to `O=C1C(=O)c2ccccc2C2=C1CCC(c1ccc(Cl)cc1)O2` (centres undefined), the midpoint of inhibition in the assay on Trypanosoma cruzi [1], the IC50, lay at 20.2 µM.
`Cc1ccc(C2CCC3=C(O2)c2ccccc2C(=O)C3=O)cc1` (centres undefined) gave an IC50 in the assay on Trypanosoma cruzi [1] of 51.4 µM. Moreover, the “Ratio IC50” value in the assay on Trypanosoma cruzi [2] turned out to be 2.
Compound `COc1ccc(C2CCC3=C(O2)c2ccccc2C(=O)C3=O)cc1` (centres undefined) came in with an IC50 with Trypanosoma cruzi [1] of 121 µM.
`O=C1C(=O)c2ccccc2C2=C1CCC(c1ccc(F)cc1)O2` (centres undefined) returned a half-inhibitory concentration (IC50) in the assay on Trypanosoma cruzi [1] of 97.6 µM.
Consider `CCOc1ccc(C2CCC3=C(O2)c2ccccc2C(=O)C3=O)cc1` (centres undefined), for which, in the assay on Trypanosoma cruzi [1], the half-inhibitory concentration (IC50) turned out to be 132 µM.
In the assay with Trypanosoma cruzi [1], `Cc1ccc(C2CCC3=C(O2)c2ccccc2C(=O)C3=O)c(C)c1` (centres undefined) yielded a concentration for half-maximal inhibition (IC50) of 688 µM.
With `Cc1ccc(C2CC(c3ccc([N+](=O)[O-])cc3)C3=C(O2)c2ccccc2C(=O)C3=O)cc1` (centres undefined), the concentration for half-maximal inhibition (IC50) in the assay with Trypanosoma cruzi [1] was over 4000 µM.
`Cc1ccc(C2CC(c3ccccc3)C3=C(O2)c2ccccc2C(=O)C3=O)cc1` (centres undefined) came in with an IC50 in the assay on Trypanosoma cruzi [1] of 849 µM.
In turn, `Cc1ccc(C2CC(c3cccs3)C3=C(O2)c2ccccc2C(=O)C3=O)cc1` (centres undefined) showed an IC50 in the assay with Trypanosoma cruzi [1] of 1860 µM.
As for `O=C1C(=O)c2ccccc2C2=C1C[C@@H]1CC=C[C@@H]1O2`, in the assay on Trypanosoma cruzi [1], inhibition was half-maximal at 62.6 µM (IC50). For the same compound, the “Ratio IC50” value in the assay on Trypanosoma cruzi [2] came out at 2.
In the assay on Trypanosoma cruzi [1], `O=C1C(=O)c2ccccc2C2=C1C[C@@H]1CCC=C[C@@H]1O2` gave a concentration for half-maximal inhibition (IC50) of 161 µM.
On to `O=C1C(=O)c2ccccc2C2=C1C[C@@H]1CCCO[C@@H]1O2`, for which, in the assay on Trypanosoma cruzi [1], the 50% inhibitory concentration (IC50) amounted to 35.4 µM.
In turn, `CCOC1CC[C@H]2CC3=C(O[C@H]2O1)c1ccccc1C(=O)C3=O` (some centres undefined) returned a concentration for half-maximal inhibition (IC50) in the assay with Trypanosoma cruzi [1] of 331 µM.
In the assay on Trypanosoma cruzi [1], `COC1CC[C@H]2CC3=C(O[C@H]2O1)c1ccccc1C(=O)C3=O` (some centres undefined) came in with an IC50 of 880 µM.
In the case of `CC1(C)CCc2c(c3ccccc3c3nc(-c4ccc5c(c4)OCO5)oc23)O1`, in the assay with Trypanosoma cruzi [1], the IC50 amounted to 25 µM.
Turning to `CC1(C)CCc2c(c3ccccc3c3nc(-c4c[nH]c5ccccc45)[nH]c23)O1`, in the assay on Trypanosoma cruzi [1], the IC50 was determined as 20 µM.
Consider `CC1(C)CCC2=C(O1)c1ccccc1C1(CO1)C2=O` (centres undefined), for which the IC50 with Trypanosoma cruzi [1] was 1.3 µM.
With `CC1(C)OC2=C(C(=O)C(=O)c3ccccc32)C1Nc1ccccc1` (centres undefined), in the assay with Trypanosoma cruzi [1], the IC50 came to 86.3 µM.
Turning to `O=C1C(=O)c2ccccc2C2=C1CCC(c1ccccc1)O2` (centres undefined), half-maximal inhibition in the assay on Trypanosoma cruzi [1] (IC50) required 56 µM. For the same compound, in the assay with Trypanosoma cruzi [2], the “Ratio IC50” value was found to be 2.
In the case of `CC1(C)CCc2c(c3ccccc3c3nc4cc(Nc5ccccc5)/c(=N/c5ccccc5)cc-4n(-c4ccccc4)c23)O1`, the EC50 in the assay with Trypanosoma cruzi [1] (read-out: ED50 (the source's name)) came to 61.3 µM.
